Compound activity from PubChem.
LMPTP block – LMPTP (human) inhibition. 360,000 compounds, 0.22% hits. AID 651560. recombinant LMPTP-A, OMFP fluorogenic substrate, fluorescence intensity. inhibition, % at 20 µM;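 active = compounds that cut the enzyme signal by at least half of the control window in the single-dose screen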
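Test system: LMPTP-A phosphatase enzyme. Amount: LMPTP-A at 0.625 nM final in the reaction. Reagent: OMFP substrate, 400 µM final. Times: 50 min at room temperature. Signal: endpoint fluorescence intensity from OMFP dephosphorylation. Read-out basis: % inhibition. Benchmarks: no-enzyme and uninhibited controls.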
DNMT1 block – inhibitors of human DNMT1 | DNMT1 molecular beacon, Hinp1I cleavage, fluorescence | inhibition (reported as % activation of signal), % at 10 µM | 360,000 compounds, 0.83% hits | AID 588458; in the data active = inhibition above about 50%
Target sequence (P26358 504-1616 limits assumed): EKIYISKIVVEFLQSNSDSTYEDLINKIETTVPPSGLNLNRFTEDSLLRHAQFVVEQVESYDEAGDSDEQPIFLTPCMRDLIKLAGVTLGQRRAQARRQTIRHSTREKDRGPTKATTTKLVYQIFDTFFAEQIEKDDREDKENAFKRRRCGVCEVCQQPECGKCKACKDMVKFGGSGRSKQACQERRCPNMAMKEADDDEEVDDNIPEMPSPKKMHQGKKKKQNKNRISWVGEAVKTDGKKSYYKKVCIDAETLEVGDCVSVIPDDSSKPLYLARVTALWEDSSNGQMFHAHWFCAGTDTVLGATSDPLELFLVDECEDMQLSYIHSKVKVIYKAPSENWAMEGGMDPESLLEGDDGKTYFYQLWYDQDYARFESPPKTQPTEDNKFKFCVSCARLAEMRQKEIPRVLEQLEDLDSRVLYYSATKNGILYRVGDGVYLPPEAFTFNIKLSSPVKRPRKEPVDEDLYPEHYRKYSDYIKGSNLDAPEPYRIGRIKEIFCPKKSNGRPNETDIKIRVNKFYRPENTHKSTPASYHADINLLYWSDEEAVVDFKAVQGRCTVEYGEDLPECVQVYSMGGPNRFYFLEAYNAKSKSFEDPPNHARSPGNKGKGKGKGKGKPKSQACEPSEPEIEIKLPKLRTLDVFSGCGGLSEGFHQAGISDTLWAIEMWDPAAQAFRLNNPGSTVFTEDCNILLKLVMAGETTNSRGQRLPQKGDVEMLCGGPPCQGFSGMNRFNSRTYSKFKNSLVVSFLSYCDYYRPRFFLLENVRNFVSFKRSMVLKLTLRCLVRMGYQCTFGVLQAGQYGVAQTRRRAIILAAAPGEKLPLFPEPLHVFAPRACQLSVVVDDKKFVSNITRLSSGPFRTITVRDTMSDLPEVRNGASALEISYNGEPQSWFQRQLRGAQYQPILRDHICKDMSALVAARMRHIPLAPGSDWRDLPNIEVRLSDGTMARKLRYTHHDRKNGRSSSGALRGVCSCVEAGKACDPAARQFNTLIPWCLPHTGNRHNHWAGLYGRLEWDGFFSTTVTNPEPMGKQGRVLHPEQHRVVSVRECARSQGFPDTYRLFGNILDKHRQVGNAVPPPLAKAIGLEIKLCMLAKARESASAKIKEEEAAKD
STEP block – blocks human striatal-enriched tyrosine phosphatase. P54829. recombinant STEP, OMFP fluorogenic substrate, fluorescence. inhibition, % at 20 µM. 360,000 compounds, 0.25% hits. AID 588621;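 active = inhibition at 20 µM, scaled per plate between control wells, above about 37%, limit read from the data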
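Assay system: isolated STEP enzyme / Timing: 20 min at room temperature, dark / Doses: 20 µM, 1% DMSO / Technique: fluorescence intensity, excitation 480 nm, emission 540 nm / Reagent: fluorogenic phosphatase substrate OMFP at 25 µM final / Measure: percent inhibition scaled to no-enzyme and uninhibited-enzyme controls, plate-pattern corrected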
SUMO1-SIM PPI – modulators of human SUMO1-mediated protein-protein interactions | inhibition, % at 20 µM | AID 602429 | SUMO1 binding to a labelled peptide, TR-FRET, 1 h | P63165 | 360,000 compounds, 0.33% hits; in the data active = inhibition above about 37%
Scp-1 inhibitor – blocks human Scp-1 phosphatase activity; 340,000 compounds, 0.88% hits; Recombinant Scp1, phosphopeptide, malachite green phosphate absorbance; Q9GZU7; inhibition, % at 20 µM; AID 493091;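 active = inhibition above about 50% at 20 µM, limit read from the data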
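Test system: SCP-1 phosphatase catalytic domain, residues 76-261; measured by: colorimetric phosphate reagent with accelerator and stabiliser, absorbance at 630 nm; timing: enzyme reaction 45 min at room temperature, colour 5 min, stabilisation 30 min; also added: Phosphorylated 17-residue peptide substrate; compound dosing: one concentration, 20 µM, with 1.0% DMSO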
Rpn11 block – Rpn11 (human) deubiquitinase inhibition | 360,000 compounds, 0.59% hits | human 26S proteasome, Ub4-pepOG fluorescence polarization; 20S core pre-blocked with epoxomicin | O00487 | inhibition, % at 20 µM;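 active = inhibition at 20 µM, scaled to each plate's controls, above about 33%, limit read from the data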
Scp-1 conf – confirmation of human Scp-1 phosphatase inhibitors; shares compounds with Scp-1 inhibitor; recombinant SCP-1 catalytic domain, phosphate release, malachite green absorbance; inhibition, % at 20 µM; 2,500 compounds, 61% hits
Scp-1 MG ctr – counter-screen for Scp-1 inhibitors: colorimetric interference | shares compounds with Scp-1 inhibitor | Colorimetric interference counterscreen, malachite green absorbance 630 nm | apparent inhibition (interference), % at 20 µM | 2,500 tested, under 10 active;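 note: compounds added after enzyme reaction finished so only phosphate colour detection is probed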
Scp-1 Tm shift – binds human Scp-1, shifting its melting temperature; shares compounds with Scp-1 inhibitor; Recombinant SCP1, Sypro Orange thermal shift Tm; thermal shift relative to vanadate control, % at 40 µM; 1,500 compounds, 25% hits; AID 540329;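 active = substances whose mean melting-temperature shift, as a percentage of the reference inhibitor's shift, reaches about 5.3%, limit read from the data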
A number is an active result; . = inactive; / = no result given. Hits are enriched below; roughly 2.3% of the tested compounds scored in any of these assays.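 Rule for the calls, unless noted: active = inhibition of at least 30% at 20 µM; inactive = the rest.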

SMILES	LMPTP block	DNMT1 block	STEP block	SUMO1-SIM PPI	Scp-1 inhibitor	Rpn11 block	Scp-1 conf	Scp-1 MG ctr	others
c1ccc(CCc2cccnc2)cc1	.	.	.	.	.	.	/	/
Cc1c(NC(=O)CN2C(=O)NC(C)(c3ccccc3)C2=O)c(=O)n(-c2ccccc2)n1C (stereo unspecified)	.	.	.	.	.	.	.	.
O=C(NCCc1c[nH]c2ccccc12)c1cc(Cl)c2c(c1)OCO2	.	.	.	.	51.5	.	.	.
CCc1cc(C(=O)N(CCCOC)c2c(N)n(Cc3ccccc3)c(=O)[nH]c2=O)sc1C	.	.	.	.	.	.	/	/
COc1ccc(CCNC(=O)CSc2nnc3c(n2)[nH]c2ccc(F)cc23)cc1OC	.	.	.	.	.	.	/	/
Clc1cc(CSc2ccccc2)nc(-c2ccccc2)n1	.	.	.	.	61	.	36	.	Scp-1 Tm shift=.
C[n+]1ccccc1/C=C/c1c(F)cccc1F	.	.	.	.	.	.	/	/
O=C(Oc1ccccc1C(=O)N1CCOCC1)c1ccc(F)cc1	.	.	.	.	97	.	.	.
c1ccc(CN2CCC(Nc3nc(-c4cccs4)nc4ccccc34)CC2)cc1	.	.	.	.	.	.	/	/
CCC1(CC)NC(=O)N(CC(=O)OCC(=O)Nc2ccccc2[N+](=O)[O-])C1=O	.	.	.	.	.	.	/	/
COc1ccc(S(=O)(=O)NCCN2CCNC2=O)cc1OC	.	.	.	.	.	.	.	.
COc1ccccc1NC(C)=[N+](C)CCNS(=O)(=O)c1ccc(Cl)cc1	.	.	.	.	95.7	.	80.7	.	Scp-1 Tm shift=.
COc1ccc(S(=O)(=O)NCCC(C)C)cc1OC	.	.	.	.	.	.	/	/
O=C(CSc1nnc2ccccn12)NC(=O)c1ccccc1Cl	.	.	.	.	66	.	51	.	Scp-1 Tm shift=.
Cn1ccsc1=NC(=O)c1ccc(Cl)c([N+](=O)[O-])c1	.	.	.	.	53.8	.	.	.
O=C(Cc1ccc(Br)cc1)OCC(=O)N1CCOCC1	.	.	.	.	.	.	/	/
O=C(O)c1ccc(-n2cc(-c3cc4ccccc4oc3=O)[nH]c2=S)cc1	.	.	.	.	84.1	.	61.1	.	Scp-1 Tm shift=.
COC(=O)c1ccc(-c2c(-c3ccccc3)ncc3cc(F)ccc23)cc1	.	.	.	.	53	.	.	.
Cc1cc(C)cc(NC(=O)C2CCCN2C(=O)Oc2ccccc2)c1 (stereo unspecified)	.	.	.	.	.	.	/	/
O=c1c2ccccc2sn1-c1cc(S(=O)(=O)N2CCOCC2)ccc1N1CCCC1	.	.	.	.	88.4	.	55.0	.	Scp-1 Tm shift=.
COc1ccc(Nc2nnc(-c3ccncc3)s2)cc1Cl	64	69	61	93	94	/	68	.	Scp-1 Tm shift=.
O=C(CN1C(=O)C(=O)N(Cc2ccco2)C1=O)Nc1ccc(F)c(F)c1F	.	.	.	.	.	.	/	/
CC(C)NC(=O)c1cc(C2CCCCN2S(=O)(=O)c2ccccc2)on1 (stereo unspecified)	.	.	.	.	/	.	/	/
CCOC(=O)N1CCN(c2c(NCC3CCCO3)c(=O)c2=O)CC1 (stereo unspecified)	.	.	.	.	81.8	.	.	.
Cc1c(C(=O)OC2CCCC2)[nH]c2c1C(=O)CC(c1ccco1)C2 (stereo unspecified)	.	.	.	.	.	.	/	/
SMILES	LMPTP block	DNMT1 block	STEP block	SUMO1-SIM PPI	Scp-1 inhibitor	Rpn11 block	Scp-1 conf	Scp-1 MG ctr	others
NC(=O)c1cc(S(=O)(=O)NCCCc2ccccc2)cs1	.	.	.	.	.	.	/	/
CCCCn1c(N)c(N(CC(C)C)C(=O)C2CC(=O)N(Cc3ccccc3)C2)c(=O)[nH]c1=O (stereo unspecified)	.	.	.	.	.	.	.	.
Cc1cccc(-n2ccc(=O)c(C(=O)Nc3ccc(S(=O)(=O)Nc4nccs4)cc3)n2)c1	.	.	.	.	.	.	/	/
COc1cccc(CNC(=O)CSc2nnc3c(n2)[nH]c2ccc(C)cc23)c1	.	.	.	.	.	.	/	/
COc1ccc2c(c1)c(=O)oc1c(C)c(OCc3ccc(C(=O)O)cc3)ccc12	58	.	41	45	93	.	58	.	Scp-1 Tm shift=.
O=C1CCCN1CCCNS(=O)(=O)c1ccc(F)cc1F	.	.	.	.	.	.	.	.
C[n+]1ccccc1/C=C/c1ccc(F)c(F)c1	.	.	.	.	101.8	.	.	.
COc1ccc(-c2ccc3oc(-c4ccc(OC)cc4)c(C#CC4(O)CCCCC4)c3c2)cc1	.	.	.	.	73	.	42	.	Scp-1 Tm shift=.
COc1cccc(CNC(=O)CN(C)S(=O)(=O)c2ccc3c(c2)n(C)c(=O)c(=O)n3C)c1	.	.	.	.	.	.	.	.
CCOC(=O)N1CCC(N2Cc3cccc(C(=O)NCc4ccc5c(c4)OCO5)c3C2=O)CC1	.	.	.	.	91.6	.	65.1	.	Scp-1 Tm shift=.
Cc1ccc(-n2nnc3c(=O)n(CC(=O)c4ccccc4)cnc32)cc1	.	.	.	.	.	.	/	/
CCOc1ccccc1NC(=O)Nc1cc(S(=O)(=O)N(C)C)ccc1C	.	.	.	.	73	.	.	.
CCCCOc1ccc(S(=O)(=O)NC(=O)NCc2ccc(OCCC)cc2)cc1	.	.	.	.	.	.	/	/
O=C(C1CCN(S(=O)(=O)c2ccc(F)cc2)CC1)N1CCCC(C(F)(F)F)C1 (stereo unspecified)	.	.	.	.	.	.	/	/
CCCN(CCC)S(=O)(=O)c1ccc(NC(=O)Cc2cccs2)cc1	.	.	.	.	61	.	73	.	Scp-1 Tm shift=.
COc1ccc(-n2c3c(c(=O)[nH]c2=O)C(NC(=O)c2ccncc2)(C(F)(F)F)C(=O)N3)cc1 (stereo unspecified)	.	.	.	.	.	.	/	/
COc1ccc(NC(=O)c2ccc3c(c2)CCN3S(=O)(=O)c2ccccc2)c(OC)c1	.	.	.	.	60.5	.	.	.
C[C@H]1CN([C@@H](C)CO)C(=O)c2cccc(NC(=O)c3ccncc3)c2O[C@H]1CN(C)C(=O)Nc1ccccc1	.	.	.	.	95	.	72	.	Scp-1 Tm shift=.
Fc1ccccc1NC(=S)N1CCOCC1	.	.	.	.	.	.	/	/
O=C(NCCCN1CCCC1=O)Nc1ccccc1Cl	.	.	.	.	.	.	/	/
